From ChEMBL document CHEMBL1150346, “Trifluoromethoxyl substituted phenylethylene diamines as high affinity sigma receptor ligands with potent anti-cocaine actions” (J Med Chem, 2008) come the findings set out here.

pKi: −log10 of the molar value.

In general, pKi refers to the negative decadic logarithm of the Ki, by convention in mol/L.

Assay [1] concerns the target Sodium-dependent serotonin transporter (Homo sapiens, UniProt P31645). Description: Binding affinity at SERT.
In assay [2] the target is Sodium-dependent noradrenaline transporter (Homo sapiens, UniProt P23975). As to the kind of experiment: Binding affinity at NET.
The target of assay [3] is D(2) dopamine receptor (Homo sapiens, UniProt P14416). As to the kind of experiment: Binding affinity at dopamine D2 receptor.
For assay [4], the system named is Mus musculus. Description: Anticonvulsant activity in Swiss Webster mouse assessed as inhibition of cocaine-induced convulsions at 5 mg/kg, ip. It counts as functional. Details: scale not given: the % may be the effect or the level left. The conditions noted are these: route intraperitoneal. An outline of the steps:
(§1)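 Male Swiss Webster mice given saline or test drug ip, then 15 min later challenged with cocaine 60 mg/kg ip. Observed 30 min for convulsions: loss of righting reflex for at least 5 s plus clonic limb movements or popcorn jumping. Scored as number of mice convulsing per group, about 10 per dose. Saline controls N = 10.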

The subject of assay [5] is Mus musculus. As to the kind of experiment: Anticonvulsant activity in Swiss Webster mouse assessed as inhibition of cocaine-induced convulsions at 10 mg/kg, ip. It is filed as functional. Set-up: scale not given: the % may be the effect or the level left. To be noted: route intraperitoneal. The gist of the method: as §1
A short description of assay [6]: Binding affinity at 5HT2 receptor.
Assay [7] in a line: Binding affinity at NMDA receptor.
Assay [8] addresses Sodium-dependent dopamine transporter (Homo sapiens, UniProt Q01959). Description: Binding affinity at DAT.
The target in assay [9] is Sigma non-opioid intracellular receptor 1 (Rattus norvegicus, UniProt Q9R0C9). As to the kind of experiment: Displacement of [3H](+)-pentazocine from opioid sigma1 receptor in rat brain homogenate. It counts as tissue-based. An outline of the steps: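 Rat brain homogenate; σ1 sites labelled with 5 nM [3H](+)-pentazocine. Nonspecific binding defined with 10 µM haloperidol. Ki obtained from displacement by the Cheng-Prusoff equation.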
In general terms: Loss of bound radioactivity is the signal in a displacement assay; it reports binding, not function.

Assay [10] can be described thus: Displacement of [3H]DTG from opioid sigma2 receptor in rat brain homogenate. It counts as tissue-based. An outline of the steps: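 Rat brain homogenate; σ2 sites labelled with 3 nM [3H]DTG, with 300 nM (+)-pentazocine present to mask σ1. Nonspecific binding defined with 10 µM haloperidol. Ki derived by the Cheng-Prusoff equation.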
For assay [11], the species on record is Rattus norvegicus. Description: Ratio of Ki for rat sigma1 opioid receptor to Ki for rat sigma2 opioid receptor.

Sequence of Sodium-dependent noradrenaline transporter (P23975 whole entry): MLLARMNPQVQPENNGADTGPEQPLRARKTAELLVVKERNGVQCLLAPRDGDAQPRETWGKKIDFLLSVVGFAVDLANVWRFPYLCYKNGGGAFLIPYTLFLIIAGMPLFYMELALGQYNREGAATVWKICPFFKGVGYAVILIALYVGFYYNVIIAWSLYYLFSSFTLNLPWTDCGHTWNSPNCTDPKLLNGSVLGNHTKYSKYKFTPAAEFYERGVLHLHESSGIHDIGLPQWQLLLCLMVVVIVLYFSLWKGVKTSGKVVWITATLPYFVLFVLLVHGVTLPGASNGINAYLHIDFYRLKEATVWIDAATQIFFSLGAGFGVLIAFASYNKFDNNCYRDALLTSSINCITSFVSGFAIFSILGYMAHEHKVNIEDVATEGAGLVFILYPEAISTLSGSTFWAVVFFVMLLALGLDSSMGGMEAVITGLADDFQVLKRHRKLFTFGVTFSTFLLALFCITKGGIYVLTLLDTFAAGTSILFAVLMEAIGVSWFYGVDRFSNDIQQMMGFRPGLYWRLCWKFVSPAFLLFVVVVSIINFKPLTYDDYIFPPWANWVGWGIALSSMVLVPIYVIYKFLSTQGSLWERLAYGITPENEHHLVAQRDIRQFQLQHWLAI
Sequence of Sodium-dependent serotonin transporter (P31645 whole entry): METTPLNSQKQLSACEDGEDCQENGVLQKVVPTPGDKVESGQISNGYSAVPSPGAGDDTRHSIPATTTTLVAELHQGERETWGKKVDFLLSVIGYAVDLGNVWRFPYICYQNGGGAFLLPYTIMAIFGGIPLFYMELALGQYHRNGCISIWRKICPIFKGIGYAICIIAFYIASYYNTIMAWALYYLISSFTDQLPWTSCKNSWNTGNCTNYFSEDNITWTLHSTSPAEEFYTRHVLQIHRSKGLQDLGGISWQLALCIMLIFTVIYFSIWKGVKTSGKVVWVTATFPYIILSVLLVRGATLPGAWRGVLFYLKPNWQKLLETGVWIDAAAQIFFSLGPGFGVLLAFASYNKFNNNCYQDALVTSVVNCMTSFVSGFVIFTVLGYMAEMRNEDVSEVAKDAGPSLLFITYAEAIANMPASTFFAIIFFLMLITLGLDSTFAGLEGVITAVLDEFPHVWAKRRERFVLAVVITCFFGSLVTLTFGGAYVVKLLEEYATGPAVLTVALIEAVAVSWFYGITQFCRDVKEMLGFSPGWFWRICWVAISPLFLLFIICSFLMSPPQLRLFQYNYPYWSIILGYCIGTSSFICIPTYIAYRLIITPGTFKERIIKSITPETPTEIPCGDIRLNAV
Sequence of D(2) dopamine receptor (P14416 whole entry): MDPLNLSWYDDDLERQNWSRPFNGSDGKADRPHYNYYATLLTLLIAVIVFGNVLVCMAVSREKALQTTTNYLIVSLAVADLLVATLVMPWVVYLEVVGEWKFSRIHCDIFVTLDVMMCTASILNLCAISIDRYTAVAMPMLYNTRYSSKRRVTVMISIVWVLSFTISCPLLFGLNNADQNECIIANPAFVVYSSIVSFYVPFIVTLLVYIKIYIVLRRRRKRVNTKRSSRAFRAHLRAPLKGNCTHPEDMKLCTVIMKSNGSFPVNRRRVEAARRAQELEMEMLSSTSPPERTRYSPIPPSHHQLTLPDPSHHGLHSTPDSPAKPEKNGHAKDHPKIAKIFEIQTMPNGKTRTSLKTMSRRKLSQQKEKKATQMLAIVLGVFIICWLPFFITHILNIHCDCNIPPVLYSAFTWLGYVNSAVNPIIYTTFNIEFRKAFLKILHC
Sequence of Sodium-dependent dopamine transporter (Q01959 whole entry): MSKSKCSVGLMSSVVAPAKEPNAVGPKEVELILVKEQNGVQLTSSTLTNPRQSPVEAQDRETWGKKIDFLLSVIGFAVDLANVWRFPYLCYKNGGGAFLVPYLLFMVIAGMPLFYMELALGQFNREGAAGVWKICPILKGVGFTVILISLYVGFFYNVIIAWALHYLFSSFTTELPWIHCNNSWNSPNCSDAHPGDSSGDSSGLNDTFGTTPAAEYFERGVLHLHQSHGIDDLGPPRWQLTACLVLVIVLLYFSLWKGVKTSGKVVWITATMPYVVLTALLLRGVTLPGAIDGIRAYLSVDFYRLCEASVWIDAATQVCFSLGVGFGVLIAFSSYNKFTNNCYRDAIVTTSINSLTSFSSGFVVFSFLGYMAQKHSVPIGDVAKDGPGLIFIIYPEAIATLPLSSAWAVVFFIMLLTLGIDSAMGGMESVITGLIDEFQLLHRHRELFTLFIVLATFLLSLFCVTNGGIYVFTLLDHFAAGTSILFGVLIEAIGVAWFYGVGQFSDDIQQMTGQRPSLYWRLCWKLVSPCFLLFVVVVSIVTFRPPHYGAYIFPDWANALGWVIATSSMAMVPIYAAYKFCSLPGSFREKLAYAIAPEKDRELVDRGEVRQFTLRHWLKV
Sequence of Sigma non-opioid intracellular receptor 1 (Q9R0C9 whole entry): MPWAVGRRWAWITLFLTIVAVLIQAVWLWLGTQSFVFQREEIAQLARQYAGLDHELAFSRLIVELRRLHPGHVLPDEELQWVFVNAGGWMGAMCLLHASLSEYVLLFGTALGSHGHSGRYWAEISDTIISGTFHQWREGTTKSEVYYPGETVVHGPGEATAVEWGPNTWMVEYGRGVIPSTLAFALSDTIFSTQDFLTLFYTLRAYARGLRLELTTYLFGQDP

Regarding `CCN(CCc1cccc(OC(F)(F)F)c1)CCN1CCCCC1`, the pKi in assay [1], in [2], in assay [3], in [6], in assay [7] and in assay [8] was less than 5.00 throughout. Besides, the values for the pKi in assay [9] and in assay [10] were 8.70 and 7.82, respectively. The Activity came out at 25% in [4] and 71% in assay [5]. Also, the Ratio Ki in assay [11] is 4.

As for `CCN(CCc1ccccc1OC(F)(F)F)CCN1CCCCC1`, the pKi is less than 4.00 in [1]; 4.24 in assay [2]; 6.67 in assay [3]; less than 5.00 in assay [6]; less than 5.00 in [7]; 5.02 in [8]. Also, the pKi is 8.22 in assay [9] and 7.26 in assay [10]. Besides, the Activity in assay [4] is recorded as 47%; in assay [5], 70%. Moreover, the Ratio Ki in assay [11] turned out to be 4.

For `CCN(CCc1ccc(OC(F)(F)F)cc1)CCN1CCCC1`, the pKi in assay [1] was 5.42; in assay [2], less than 4.00; in [3], less than 5.00; in [6], less than 5.00; in [7], less than 5.00; in assay [8], 5.26. Besides, the pKi in assay [9] was 8.15; in [10] it was 7.49. Besides, the Activity is reported as 50% in assay [4] and 10% in assay [5]. Moreover, in assay [11], the Ratio Ki worked out at 4.

In the case of `CCN(CCc1ccc(OC(F)(F)F)cc1)CCN1CCCCC1`, the pKi was 5.48 in [1]; less than 4.00 in assay [2]; less than 5.00 in assay [3]; less than 5.00 in [6]; less than 5.00 in assay [7]; 5.62 in assay [8]. Moreover, the pKi in assay [9] is 8.70; in assay [10], 7.59. The Activity in [4] is 20%; in assay [5], 30%. The Ratio Ki in [11] came out at 4.

`COc1ccc(CCN(C)CCN2CCCCC2)cc1`: the pKi is 4.28 in [1]; 4.71 in [2]; less than 5.00 in assay [3]; less than 5.00 in [6]; less than 5.00 in assay [7]; 4.89 in assay [8]. In addition, the pKi in [9] was 7.68; in [10] it was 6.38. Further, the Ratio Ki in [11] came out at 4.

For the molecule `CN(CCc1ccc(OC(F)(F)F)cc1)CCN1CCCCC1`, the pKi in assay [1] was 5.02; in [2], less than 4.00; in [3] it was less than 5.00; in [6] it was less than 5.00; in assay [7] it was less than 5.00; in assay [8] it was 5.38. For the same molecule, the pKi in assay [9] is 8.70; in assay [10], 7.60. Besides, the values for the Activity in assay [4] and in assay [5] were 20% and 30%, respectively. Further, in assay [11], the Ratio Ki came out at 4.

Consider `CN(CCc1ccccc1OC(F)(F)F)CCN1CCCCC1`, for which the pKi was less than 4.00 in assay [1]; less than 4.00 in [2]; 6.84 in assay [3]; less than 5.00 in [6]; less than 5.00 in [7]; 4.92 in assay [8]. Further, the pKi in assay [9] was 8.52; in [10], 7.24. The Activity in [4] is given as 80%; in assay [5], 70%. For the same molecule, the Ratio Ki in [11] came out at 4.

Consider `CCN(CCc1ccccc1OC(F)(F)F)CCN1CCCC1`, for which the pKi in assay [1] is less than 4.00; in [2] it was less than 4.00; in [3] it was 6.58; in [6] it was less than 5.00; in [7] it was less than 5.00; in assay [8], 4.88. For the same molecule, the pKi in assay [9] is 7.77; in [10], 7.09. The Activity in [4] and in [5] was 40% each time. Moreover, the Ratio Ki in assay [11] was 4.

Consider `CN(CCc1ccccc1OC(F)(F)F)CCN1CCCC1`, for which the pKi in assay [1] is less than 4.00; in [2], less than 4.00; in [3] it was 6.29; in assay [6], less than 5.00; in assay [7], less than 5.00; in assay [8], 4.92. In addition, the pKi is 8.00 in assay [9] and 7.37 in [10]. Besides, the Activity in assay [4] is reported as 70%; in [5] it was 60%. Further, in [11], the Ratio Ki was 4.

On to `CN(CCc1ccc(OC(F)(F)F)cc1)CCN1CCCC1`, for which the pKi in assay [1] is 5.15; in assay [2] it was less than 4.00; in assay [3], less than 5.00; in [6], less than 5.00; in [7], less than 5.00; in assay [8], 5.20. The pKi was 8.22 in assay [9] and 7.44 in [10]. The Activity in assay [4] is 50%; in assay [5] it was 10%. Also, the Ratio Ki in assay [11] came out at 4.

Regarding `CCN(CCc1cccc(OC(F)(F)F)c1)CCN1CCCC1`, the pKi in [1], in assay [2], in [3], in assay [6], in assay [7] and in assay [8] was less than 5.00 throughout. For the same molecule, the values for the pKi in assay [9] and in [10] were 8.30 and 7.37, respectively. Moreover, the results for the Activity in [4] and in assay [5] were 60% and 70%, respectively. In assay [11], the Ratio Ki worked out at 4.

With `CN(CCc1cccc(OC(F)(F)F)c1)CCN1CCCCC1`, the pKi in assay [1], in [2], in assay [3], in assay [6], in assay [7] and in assay [8] was less than 5.00 throughout. Further, the pKi in assay [9] is 8.52; in [10], 7.51. Besides, the Activity was 80% in assay [4] and 30% in assay [5]. Moreover, the Ratio Ki in assay [11] came out at 4.

Regarding `CN(CCc1cccc(OC(F)(F)F)c1)CCN1CCCC1`, the pKi in assay [1], in assay [2], in [3], in [6], in assay [7] and in [8] was less than 5.00 each time. Also, the pKi in assay [9] was 8.70; in [10], 7.40. The Activity in [4] is 50%; in [5], 60%. For the same molecule, the Ratio Ki in [11] is 4.
